HEK293 NFkB inh – inhibitors of PMA/ionomycin-induced NF-kB reporter, primary screen, antigen receptor NF-kB inhibitor project, cell-based, HEK-293 luciferase reporter, luminescence. HEK-293 NF-kB luciferase reporter. inhibition, % at 3 µM. 0.21% of 62,000 active. AID 465, 2006;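 active = inhibition above the mean of all tested compounds plus 3 SD, cut at about 40% in these data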;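 note: 0% = stimulated DMSO wells and 100% = 10 µM reference inhibitor 5653914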
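Signal: luciferase luminescence; Material: HEK-293 cells with stable firefly luciferase reporter driven by four HIV NF-kB elements; Probe or stimulus: PMA with ionomycin; Replication: tested once; Times: 1 h compound pretreatment, then 16 h stimulation at 37 °C, 5% CO2; Benchmarks: DMSO and 10 µM reference inhibitor; Evaluation: per-plate % inhibition versus controls.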
Jurkat tox 60K – cytotoxicity toward Jurkat T cells, primary screen, cytotoxicity control, cell-based, Jurkat E6.1, 60K MLSMR library; Jurkat E6.1 viability, ATP luminescence, 48 h; 1.2% of 56,000 active; inhibition, % at 4 µM;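 active = inhibition above the mean inhibition of all tested compounds plus 3 SD, cut at about 28% in these data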
M1 ag – M1 muscarinic receptor agonists, primary screen, CHO-M1 cells, Fluo-4 calcium, agonist mode. Muscarinic acetylcholine receptor M1. Fluo-4 calcium fluorescence; active compounds read high. B-score at 10 µM. 3% of 64,000 active;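 active = fluorescence rise, raw or as B-score row- and column-corrected plate score, outside the 99.7% band of its plate's samples, either direction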
hDAT+cocaine – changed hDAT dopamine uptake under cocaine IC80, either direction, primary screen, cocaine antagonist project, cell-based, LLC-PK1 hDAT, [14C]-dopamine uptake, MLSMR | Sodium-dependent dopamine transporter (Homo sapiens), Q01959 | 1.3% of 110,000 active | AID 449768, 2010 | B-score at 10 µM | LLC-PK1 hDAT cells, [14C]-dopamine uptake with cocaine IC80; actives deviate in either direction;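 active = Z score or B-score, a plate-position-corrected score, falls beyond the plate's 99.7% confidence bounds, in either direction; inactive = both scores lie inside the 99.7% bounds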;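 note: scored against the spread of the other compound wells on the same plate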
M1 antagonist – antagonists of rat M1 muscarinic receptor. Muscarinic acetylcholine receptor M1 (Rattus norvegicus), P08482. CHO-M1 cells, Fluo-4 calcium, ACh EC80 antagonist mode; active compounds read low. B-score at 10 µM. 3.4% of 64,000 active. AID 628, 2007;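 active = calcium fluorescence response, raw or row-and-column corrected B-score, differing from the plate sample mean either way at a set confidence level, mostly lower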
D1 mod – D1 CRE-luciferase signal change, two-sided – cell-based, HEK293 D1, dopamine EC30, D1 allosteric modulator project, primary screen. D(1A) dopamine receptor (Homo sapiens), P21728. dopamine EC30 potentiation; actives deviate in either direction. B-score at 10 µM. 5.9% of 58,000 active. AID 641, 2007;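 active = luminescence count or its row- and column-corrected plate score outside the 99.7% band of the plate's sample wells, on either side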
M1 ag confirm – rat M1 muscarinic receptor agonists, confirmation, CHO-M1 cells, Fluo-4 calcium, duplicate retest | fluorescence change (max-min) at 10 µM | 19% of 1,700 active | shares compounds with M1 ag | Fluo-4 calcium fluorescence, agonist mode; actives lie on both sides;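 active = fluorescence change differs from the solvent-only DMSO control mean at a set confidence level in both duplicate runs; inconclusive = differs from solvent-only control mean in just one of two runs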;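 note: an EC20 dose of acetylcholine follows compound addition during the same imaging run; raw fluorescence intensity difference in instrument units with no normalization to controls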
M4 ag counter – agonist activity at rat M4 receptor, confirmation, counter-screen for M1 allosteric modulator project, cell-based, agonist mode; shares compounds with M1 ag; 9% of 1,700 active; CHO M4/Gqi5 cells, Fluo-4 calcium fluorescence; actives lie on both sides; AID 1741, 2009; fluorescence change (max-min) at 10 µM;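 active = fluorescence change differing from the plate's solvent-only control wells at 99.7% confidence in both duplicates, whether higher or lower; inconclusive = differs from solvent controls in only one of two duplicates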
Target sequence (P08485 whole entry, looked up): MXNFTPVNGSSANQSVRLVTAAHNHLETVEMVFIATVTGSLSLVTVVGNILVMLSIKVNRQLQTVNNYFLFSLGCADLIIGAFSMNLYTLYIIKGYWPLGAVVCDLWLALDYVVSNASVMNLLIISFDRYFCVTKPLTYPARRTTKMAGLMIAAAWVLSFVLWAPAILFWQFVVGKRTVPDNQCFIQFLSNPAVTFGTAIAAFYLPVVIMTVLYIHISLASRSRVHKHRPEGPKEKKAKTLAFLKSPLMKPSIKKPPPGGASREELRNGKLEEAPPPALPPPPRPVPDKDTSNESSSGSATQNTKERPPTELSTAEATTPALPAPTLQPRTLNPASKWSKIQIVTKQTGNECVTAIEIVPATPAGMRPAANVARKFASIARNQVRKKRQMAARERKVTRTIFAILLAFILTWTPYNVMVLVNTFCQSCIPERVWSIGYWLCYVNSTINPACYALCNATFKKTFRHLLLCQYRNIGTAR
* marks the source's active call; other numbers are inactive results; ? = inconclusive; . = no result shown; ! = not confirmed by another sample. The list is not random: actives were taken first. Their share in the collection is about 7.6%.

SMILES	HEK293 NFkB inh	Jurkat tox 60K	M1 ag	hDAT+cocaine	M1 antagonist	D1 mod	M1 ag confirm	M4 ag counter
COc1cccc(CNC(=O)c2cc3c(C)nc4ccccc4c3o2)c1	.	.	.	0.79	.	.	.	.
CC1=C(C(=O)Nc2ccc([N+](=O)[O-])cc2)C(c2cccc(C(F)(F)F)c2)NC(=S)N1c1ccccc1 (stereo not drawn)	.	.	.	-0.68	.	.	.	.
COc1cc2c(=O)n(Cc3ccco3)c(=O)n(CC(=O)c3ccc(Br)cc3)c2cc1OC	8	0	-0.61	-0.2	-0.23	-0.76	.	.
COc1ccc(Cl)c(NC(=O)NCCN2CCN(c3ccccc3)CC2)c1	-1	-4	2.3*	-1.4	-0.43	-3.8	-28*	-59
CCOc1ccccc1NC(=O)CN(c1cc(C)cc(C)c1)S(=O)(=O)c1c(C)noc1C	7	-6	20*	-0.046	-0.84	-0.52	-1.1	-19
CCc1cccc(Nc2cc(C)nc3ncnn23)c1	5	-5	-0.86	.	0.1	0.17	.	.
O=C(O)c1ccc(CNCc2ccccc2Cl)cc1	.	.	.	-0.38	.	.	.	.
Cc1ccccc1C(=O)N1CCN(c2ccc(NC(=O)c3ccco3)cc2Cl)CC1	0	4	2.9*	-1.8	-0.18	-1.5	?	-94
O=C(CSc1nc(C2CC2)nc2ccccc12)N1c2ccccc2Sc2ccc(C(F)(F)F)cc21	.	.	.	0.26	.	.	.	.
Cc1cccc(N2CCN(C(=O)C3CCN(S(=O)(=O)c4cccc5cccnc45)CC3)CC2C)c1 (stereo not drawn)	14	6	8.6*	0.59	-1.9	-3.8*	-12	?
CCOC(=O)c1cc(OC(=O)c2cccc([N+](=O)[O-])c2)n(-c2ccccc2)n1	.	.	.	0.47	.	.	.	.
CSc1nc(C)c2c(n1)OC(CN1C(=O)c3ccccc3C1=O)C2 (stereo not drawn)	6	-5	0.14	.	0.2	-0.2	.	.
C/C(N)=C(/C#N)C(=O)CSc1nc2cc(Cl)ccc2s1	-2	0	5.1*	-0.25	0.38	-0.017	-8.7	-26
COC(=O)c1ccc2c(=O)n(CCCCCC(=O)N3CCN(c4ccccc4)CC3)c(=O)[nH]c2c1	13	2	11*	-8.3*!	-1.7	-0.69	-5.2	5.4
COc1ccc(-c2ccc(-c3noc(-c4ccccc4)n3)c(OC)n2)cc1	0	2	-2.9*	0.03	-0.02	2.3	8.5	-5.6
O=C(COc1ccc(S(=O)(=O)N2CCOCC2)cc1)NC1CCCC1	15	6	0.68	0.026	-0.65	0.81	.	.
CCCn1nnnc1SCC(=O)NCc1ccc2c(c1)OCO2	12	0	3*	0.098	-0.13	0.2	-11	-22
Nc1c(S(=O)(=O)c2ccccc2)c2nc3ccccc3nc2n1Cc1ccco1	0	.	2.9*	1.5	0.058	.	24	-40
Cc1cc(C)nc(N2CCCC(C(=O)Nc3nc4ccc(S(C)(=O)=O)cc4s3)C2)n1 (stereo not drawn)	11	7	1.4	2.3	0.17	0.71	.	.
Oc1c(/C=N/c2ncn[nH]2)ccc2ccccc12	8	3	4.9*	-0.21	-0.045	1.4	22	?
CC(C)(C)NC(=O)COC(=O)c1snc(C(=O)NC2CCCCC2)c1N	7	29	4.9*	0.42	-0.96*	-2.6	-20	?
S=C(NC1CCCCC1)N(CCc1nc2ccccc2[nH]1)C1CCCC1	.	.	.	0.06	.	.	.	.
C=CCn1c(/N=C/c2ccc(N(C)C)cc2)nc2ccccc21	-9	-4	15*	0.21	-1.2	-0.51	118*	114
COc1ccc(OC)c(C2C3CN(C(C)C)CC=C3C(C#N)=C(N)C2(C#N)C#N)c1 (stereo not drawn)	4	-2	40*	-1.5	-0.14	-1.4	217*	212*
N#Cc1cc2c(nc1SCC(=O)N1CCCCC1)CCCC2	12	1	-0.079	0.14	0.5	0.95	.	.
SMILES	HEK293 NFkB inh	Jurkat tox 60K	M1 ag	hDAT+cocaine	M1 antagonist	D1 mod	M1 ag confirm	M4 ag counter
Cc1ccc2[nH]c3c(c2c1)CN(C(=O)CN1CCN(c2cccc(C)c2C)CC1)CC3	10	4	-3*	-0.62	-0.31	0.0052	37	-5.4
CCC(Oc1ccc(C)c(C)c1)C(=O)O (stereo not drawn)	16	-4	-0.67	-0.33	-0.47	0.048	.	.
Cn1c(=O)oc2cc(S(=O)(=O)Nc3cccc(F)c3)ccc21	14	2	-0.58	0.5	0.092	.	.	.
Cc1c(Nc2nc3ccccc3nc2N2CCN(c3ccccc3)CC2)c(=O)n(-c2ccccc2)n1C	5	-4	3.6*	1.5	-0.61	-0.43	-7.7	-11
CCCCNC(=O)CN1C(=O)C(CC)Oc2ccc(Cl)cc21 (stereo not drawn)	7	-6	-0.0082	0.61	-0.19	-1.1	.	.
Cc1ccc2[nH]c3c(NCc4ccco4)ncnc3c2c1	6	37*	8.5*	1.6	-1.5	-3.6*	13	-38
COc1ccccc1NC(=O)N1CCC(c2nc3cc(C)c(C)cc3[nH]2)CC1	.	.	.	-0.062	.	.	.	.
CC(=O)c1ccc(Cc2cnc(N)s2)cc1	11	-5	2.9*	-0.068	0.95	1.7	9.8	-11
CCC(=NC(C)c1ccccc1)c1c(O)n(C)c(=O)n(C)c1=O (stereo not drawn)	9	54*	3.8*	-0.34	-0.51	-1.3	-6.7	-28
O=C(O)c1ccc(-c2ccco2)n1Cc1ccccc1	12	-2	0.035	-0.58	-0.22	.	.	.
COC(=O)CSc1cc(SCC(=O)OC)c(C#N)c(SCC(=O)OC)c1	0	3	9.5*	-0.11	-1.1	-4.6*	-21	-64*
O=C(COC(=O)Cn1cnc2ccccc21)NCCc1ccccc1	14	4	-0.052	-2	0.56	0.54	.	.
Cc1ccc(C2C(C#N)=C(N)Oc3c2sc2ccccc32)o1 (stereo not drawn)	2	-5	109*	0.87	-0.052	4.7	165*	53
CCCN1CC=C2C(C#N)=C(N)C(C#N)(C#N)C(c3cccc(OC)c3OC)C2C1 (stereo not drawn)	-3	-10	89*	0.0026	-0.9	-1.7	666*	628*
COc1ccc2ccccc2c1/C=N/O	10	0	5.6*	-0.12	-1.3	2.2	?	-71*

Compound activity from PubChem BioAssay.
